The source of these data is ChEMBL document CHEMBL1275403 (J Med Chem, 2010).

A short description of series [1]: Cytotoxicity against mouse ScGT1 cells assessed as cell viability at 1 uM after 5 days by calcein-AM assay. To be noted: read-out: Activity. In kind it is cell-based. In a few lines: (§1)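 ScGT1 cells in DMEM with 10% FBS were plated at 25000 cells/well. Compounds were dissolved in DMSO, diluted in PBS and added at 10 nM–10 μM. Cells were incubated 5 days at 37 °C, 5% CO2. Viability was read by calcein-AM fluorescence as average percent viable cells versus untreated control. Values are mean of three experiments with SD.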

Series [2] concerns ScGT1. The series can be described thus: Antiprion activity against scrapie prion protein-infected mouse ScGT1 cells assessed as accumulation of PrPSc at 1 uM after 5 days by Western blotting. In kind it is cell-based. In a few lines:
(§2)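 ScGT1 cells in DMEM with 10% FBS were split 1:10 into Petri dishes and grown 2 days at 37 °C, 5% CO2. Non-toxic compound concentrations (10 nM–2 μM) were then added. After 5 days, cell proteins were extracted, quantified, proteinase K-digested and western-blotted. PK-resistant PrPSc was quantified by densitometry. EC50 is half-maximal inhibition. Values are mean of three experiments with SD.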
Background: Immunoblotting shows a protein as a band on a membrane.

Series [3] is described as follows: Antiprion activity against scrapie prion protein-infected mouse ScGT1 cells assessed as accumulation of PrPSc after 5 days by Western blotting. To be noted: ScGT1, 120 h. In kind it is cell-based. The essentials: as §2
Series [4] can be described thus: Cytotoxicity against mouse ScGT1 cells assessed as cell viability at EC50 after 5 days by calcein-AM assay. In kind it is cell-based. Particulars: read-out: INH. The essentials:
as §1

Series [5] in a line: Inhibition of scrapie prion protein-mediated lag phase prion fibril formation after 72 hrs by amyloid seeding assay. In a few lines:
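In vitro amyloid seeding assay of recombinant PrP fibril formation, with compounds at 2 μM. The read-out is lag phase in hours, compared against an untreated control. Significance was tested by Student's t-test, n = 4.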

A short description of series [6]: Antioxidant activity in mouse ScGT1 cells assessed as inhibition of ROS formation at 1 uM after 3 hrs by TBARS assay. In kind it is functional. To be noted: ScGT1, 3 h. The essentials: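 ScGT1 cells were treated at 1 μM, and lipid hydroperoxides and aldehydes were measured by the TBARS assay. Results are expressed as average percent TBARS of treated cells versus untreated cells. A water-soluble vitamin E derivative served as positive control. Values are mean ± SD, n = 3.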

Series [7] in a line: Cytotoxicity against mouse ScGT1 cells assessed as cell viability at 0.2 uM after 5 days by calcein-AM assay. In kind it is cell-based. To be noted: read-out: Activity. The essentials:
as §1

The test system of series [8] is ScGT1. The series can be described thus: Antiprion activity against scrapie prion protein-infected mouse ScGT1 cells assessed as accumulation of PrPSc at 0.2 uM after 5 days by Western blotting. In kind it is cell-based. The essentials:
as §2

Usually inhibition stands for the relative decrease from the control value, in per cent. Broadly, the EC50 is the midpoint of the concentration-response curve. `COc1ccc2nc3cc(Cl)ccc3c(NCCCNC3=CC(=O)C(NCCCNc4c5ccc(Cl)cc5nc5ccc(OC)cc45)=CC3=O)c2c1`: in series [1], the viability at 120 h, 1 µM is 65.5%. For the same compound, the inhibition in the series with ScGT1 [2] came to 89.7%. Besides, the EC50 in series [3] came to 680 nM. For the same compound, in series [4], the viability at 120 h is 75.2%. Further, in series [5], the TIME was 45 h. Further, in series [6], the inhibition at 1 µM came to 83%.

As to `O=C1C=C(NCCCNCCCNc2ccnc3cc(Cl)ccc23)C(=O)C=C1NCCCNCCCNc1ccnc2cc(Cl)ccc12`, the viability at 120 h, 1 µM in series [1] was 105%. For the same compound, in the series on ScGT1 [2], the inhibition worked out at 49.1%. The EC50 in series [3] amounted to 1200 nM. The viability at 120 h in series [4] is 91.3%. This compound also displayed a TIME in series [5] of 40 h. In series [6], the inhibition at 1 µM was found to be 83%.

For `COc1ccc2nc3cc(Cl)ccc3c(NCCCN3CCN(CCCNc4c5ccc(Cl)cc5nc5ccc(OC)cc45)CC3)c2c1`, in series [1], the viability at 120 h, 1 µM is 75.6%. Also, the inhibition in the series with ScGT1 [2] is 102%. In addition, in series [3], the concentration for a half-maximal effect (EC50) is 320 nM. In addition, the viability at 120 h in series [4] was 92.4%. Besides, in series [5], the TIME amounted to 55 h. For the same compound, the inhibition at 1 µM in series [6] amounted to 93%.

On to `O=C1C=C(NCCNc2c3c(nc4ccccc24)CCCC3)C(=O)C=C1NCCNc1c2c(nc3ccccc13)CCCC2`, for which, in series [1], the viability at 120 h, 1 µM was 108%. Moreover, the inhibition in the series with ScGT1 [2] came to 7.1%.

As for `O=C1C=C(NCCNc2ccnc3cc(Cl)ccc23)C(=O)C=C1NCCNc1ccnc2cc(Cl)ccc12`, in series [1], the viability at 120 h, 1 µM was 115%. Further, the inhibition in the series on ScGT1 [2] stood at 6.2%.

Consider `COc1ccc2nccc(NCCCNC3=CC(=O)C(NCCCNc4ccnc5ccc(OC)cc45)=CC3=O)c2c1`, for which the viability at 120 h, 1 µM in series [1] is 87.2%. Moreover, in the series on ScGT1 [2], the inhibition was 4.7%.

Consider `COc1ccc2nc3cc(Cl)ccc3c(NCCCNCCCNC3=CC(=O)C(NCCCNCCCNc4c5ccc(Cl)cc5nc5ccc(OC)cc45)=CC3=O)c2c1`, for which, in series [1], the viability at 120 h, 1 µM was 1.5%. For the same compound, in series [7], the viability at 120 h, 0.2 µM is 65.8%. Besides, in the series on ScGT1 [8], the inhibition stood at 5.4%.

Regarding `O=C1C=C(NCCCNc2c3c(nc4cc(Cl)ccc24)CCCC3)C(=O)C=C1NCCCNc1c2c(nc3cc(Cl)ccc13)CCCC2`, the viability at 120 h, 1 µM in series [1] was 78.6%. In addition, the inhibition in the series with ScGT1 [2] turned out to be 105%. In addition, the 50% effective concentration (EC50) in series [3] was 170 nM. Moreover, the viability at 120 h in series [4] was 102%. For the same compound, the TIME in series [5] was 57 h. Moreover, in series [6], the inhibition at 1 µM amounted to 69%.

`O=C1C=C(NCCCNc2ccnc3cc(Cl)ccc23)C(=O)C=C1NCCCNc1ccnc2cc(Cl)ccc12`: the viability at 120 h, 1 µM in series [1] was 100%. Further, the inhibition in the series with ScGT1 [2] turned out to be 85.5%. Also, the EC50 in series [3] was determined as 730 nM. Also, the viability at 120 h in series [4] was 99.6%. In addition, in series [5], the TIME worked out at 53 h. In addition, the inhibition at 1 µM in series [6] worked out at 83%.

For `O=C1C=C(NCCCNc2ccnc3cc(Cl)ccc23)C(=O)c2ccccc21`, in series [1], the viability at 120 h, 1 µM is 94.3%. In addition, the inhibition with ScGT1 [2] worked out at 2.9%.

As for `COc1ccc2nc3cc(Cl)ccc3c(NCCNC3=CC(=O)C(NCCNc4c5ccc(Cl)cc5nc5ccc(OC)cc45)=CC3=O)c2c1`, the viability at 120 h, 1 µM in series [1] is 18.2%. Further, in series [7], the viability at 120 h, 0.2 µM is 80.1%. The inhibition in the series on ScGT1 [8] was found to be 3.1%.

Take `Cc1c(C)c2c(c(C)c1O)CCC(C)(C(=O)O)O2` (configuration not stated) [TROLOX]: the inhibition at 1 µM in series [6] amounted to 71%.

In the case of `O=C1C=C(NCCCNCCCNc2c3c(nc4ccccc24)CCCC3)C(=O)C=C1NCCCNCCCNc1c2c(nc3ccccc13)CCCC2`, the viability at 120 h, 1 µM in series [1] was 95.4%. Moreover, the inhibition in the series with ScGT1 [2] was 3.4%.
